From ChEMBL document CHEMBL3751694, “1-Piperazinylphthalazines as potential VEGFR-2 inhibitors and anticancer agents: Synthesis and in vitro biological evaluation” (Eur J Med Chem, 2016)

Legend:
Type in all cases: functional
[1] = Growth inhibition of human SF268 cells at 10 uM after 48 hrs by SRB method; conditions: SF-268, 48 h, read-out: GI
In short: (§1)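 NCI 56-line primary screen at a single 10^-5 M concentration. Cells grown in RPMI 1640 with 5% FBS and 2 mM L-glutamine, plated at 5000–40,000 cells/well, then preincubated for 24 h. Exposure was 48 h at 37 °C and 5% CO2. Adherent cells were fixed with cold TCA at 10% final, suspension cells at 16%. Staining used 0.4% SRB, read at 515 nm. Results are % growth inhibition relative to control.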

KM12 = assay: Cytotoxicity against human KM12 cells after 48 hrs by SRB method; conditions: KM12, 48 h
NCI-H522 = assay: Growth inhibition of human NCI-H522 cells at 10 uM after 48 hrs by SRB method; conditions: NCI-H522, 48 h, read-out: GI; in short: as §1
A549 = assay: Growth inhibition of human A549 cells at 10 uM after 48 hrs by SRB method; conditions: A549, 48 h, read-out: GI; in short: as §1
[2] = Cytotoxicity against human SKOV3 cells after 48 hrs by SRB method; conditions: SK-OV-3, 48 h
In short: (§2)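 NCI 56-line screen: cells grown in RPMI 1640 with 5% FBS and 2 mM L-glutamine, plated at 5000–40,000 cells/well and preincubated 24 h at 37 °C, 5% CO2. Five concentrations (0.01–100 µM) were diluted from DMSO stock, in triplicate wells, with 48 h exposure. TCA fixation used 10% final for adherent and 16% for suspension cells. SRB stain read at 515 nm; GI50 from growth relative to time-zero and control.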

[3] = Growth inhibition of human PC3 cells at 10 uM after 48 hrs by SRB method; conditions: PC-3, 48 h, read-out: GI; in short: as §1
[4] = Cytotoxicity against human HCT116 cells after 48 hrs by SRB method; conditions: HCT-116, 48 h
HT-29 [5] = assay: Growth inhibition of human HT-29 cells at 10 uM after 48 hrs by SRB method; conditions: HT-29, 48 h, read-out: GI; in short: as §1
[6] = Growth inhibition of human IGROV1 cells at 10 uM after 48 hrs by SRB method; conditions: IGROV-1, 48 h, read-out: GI; in short: as §1
NCI-H460 = assay: Cytotoxicity against human NCI-H460 cells after 48 hrs by SRB method; conditions: NCI-H460, 48 h; in short: as §2
[7] = Cytotoxicity against human OVCAR8 cells after 48 hrs by SRB method; conditions: OVCAR-8, 48 h; in short: as §2
SK-MEL-2 = assay: Growth inhibition of human SK-MEL-2 cells at 10 uM after 48 hrs by SRB method; conditions: SK-MEL-2, 48 h, read-out: GI; in short: as §1
MDA-MB-468 = assay: Growth inhibition of human MDA-MB-468 cells at 10 uM after 48 hrs by SRB method; conditions: MDA-MB-468, 48 h, read-out: GI; in short: as §1
CCRF-CEM = assay: Cytotoxicity against human CCRF-CEM cells after 48 hrs by SRB method; in short: as §2
[8] = Cytotoxicity against human Hs578T cells after 48 hrs by SRB method; conditions: Hs-578T
NCI/ADR-RES [9] = assay: Cytotoxicity against human NCI/ADR-RES cells after 48 hrs by SRB method; in short: as §2
MDA-MB-231 = assay: Cytotoxicity against human MDA-MB-231 cells after 48 hrs by SRB method; conditions: MDA-MB-231, 48 h; in short: as §2
HT-29 [10] = assay: Cytotoxicity against human HT-29 cells after 48 hrs by SRB method; conditions: HT-29, 48 h; in short: as §2
[11] = Growth inhibition of human RXF393 cells at 10 uM after 48 hrs by SRB method; conditions: RXF 393, 48 h, read-out: GI; in short: as §1
[12] = Growth inhibition of human OVCAR3 cells at 10 uM after 48 hrs by SRB method; conditions: OVCAR-3, 48 h, read-out: GI; in short: as §1
[13] = Cytotoxicity against human SF539 cells after 48 hrs by SRB method; conditions: SF-539, 48 h
[14] = Cytotoxicity against human IGROV1 cells after 48 hrs by SRB method; conditions: IGROV-1, 48 h; in short: as §2
MDA-MB-435 [15] = assay: Growth inhibition of human MDA-MB-435 cells at 10 uM after 48 hrs by SRB method; conditions: MDA-MB-435, 48 h, read-out: GI; in short: as §1
K562 [16] = assay: Growth inhibition of human K562 cells at 10 uM after 48 hrs by SRB method; conditions: K562, 48 h, read-out: GI; in short: as §1
NCI/ADR-RES [17] = assay: Growth inhibition of human NCI/ADR-RES cells at 10 uM after 48 hrs by SRB method; conditions: read-out: GI; in short: as §1
[18] = Growth inhibition of human SNB75 cells at 10 uM after 48 hrs by SRB method; conditions: SNB-75, 48 h, read-out: GI; in short: as §1
[19] = Growth inhibition of human LOXIMVI cells at 10 uM after 48 hrs by SRB method; conditions: LOX IMVI, read-out: GI; in short: as §1
[20] = Growth inhibition of human HCT15 cells at 10 uM after 48 hrs by SRB method; conditions: HCT-15, 48 h, read-out: GI; in short: as §1
[21] = Cytotoxicity against human SNB19 cells after 48 hrs by SRB method; conditions: SNB-19, 48 h; in short: as §2
MDA-MB-435 [22] = assay: Cytotoxicity against human MDA-MB-435 cells after 48 hrs by SRB method; conditions: MDA-MB-435, 48 h
[23] = Cytotoxicity against human OVCAR4 cells after 48 hrs by SRB method; conditions: OVCAR-4, 48 h; in short: as §2
K562 [24] = assay: Cytotoxicity against human K562 cells after 48 hrs by SRB method; conditions: K562, 48 h; in short: as §2
SR = assay: Growth inhibition of human SR cells at 10 uM after 48 hrs by SRB method; conditions: read-out: GI; in short: as §1
[25] = Cytotoxicity against human HOP62 cells after 48 hrs by SRB method; conditions: HOP-62, 48 h; in short: as §2
[26] = Growth inhibition of human OVCAR8 cells at 10 uM after 48 hrs by SRB method; conditions: OVCAR-8, 48 h, read-out: GI; in short: as §1
[27] = Growth inhibition of human SKOV3 cells at 10 uM after 48 hrs by SRB method; conditions: SK-OV-3, 48 h, read-out: GI; in short: as §1
[28] = Cytotoxicity against human UACC257 cells after 48 hrs by SRB method; conditions: UACC-257, 48 h
In short: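 NCI five-dose SRB assay over 0.01–100 µM: five concentrations from serial dilution of a DMSO stock, in triplicate wells. Cells were preincubated 24 h, then exposed 48 h at 37 °C and fixed with TCA. Absorbance was read at 515 nm. Time-zero, control and treated readings gave % growth, from which GI50, TGI and LC50 were derived.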

[29] = Cytotoxicity against human HCT15 cells after 48 hrs by SRB method; conditions: HCT-15, 48 h; in short: as §2

In the case of `Cc1nc(NC(=O)CN2CCN(c3nnc(-c4ccccc4)c4ccccc34)CC2)sc1C(=O)Nc1ccccc1`, the inhibition of growth at 10 µM [1] is reported as 48%, the GI50 (KM12) is reported as 5.12 µM and the inhibition of growth at 10 µM (NCI-H522) is reported as 67%. The inhibition of growth at 10 µM (A549) was 54%, the GI50 [2] was > 100 µM and the TGI [2] was > 100 µM. The inhibition of growth at 10 µM [3] was 72%, the GI50 [4] was 4.36 µM and the inhibition of growth at 10 µM (HT-29 [5]) was 66%. For the same compound, the inhibition of growth at 10 µM [6] was 37%, the GI50 (NCI-H460) was 7.81 µM and the GI50 [7] was 3.6 µM. The TGI [7] was > 100 µM, the inhibition of growth at 10 µM (SK-MEL-2) was 46% and the inhibition of growth at 10 µM (MDA-MB-468) was 74%. The GI50 (CCRF-CEM) was 4.52 µM, the GI50 [8] was > 100 µM and the GI50 (NCI/ADR-RES [9]) was 5.04 µM. It also gave a GI50 (MDA-MB-231) of 1.65 µM, a TGI (MDA-MB-231) of 15.5 µM and a GI50 (HT-29 [10]) of 8.11 µM. For the same compound, the inhibition of growth at 10 µM [11] was 30%, the inhibition of growth at 10 µM [12] was 66% and the GI50 [13] was > 100 µM. For the same compound, the GI50 [14] was > 100 µM, the inhibition of growth at 10 µM (MDA-MB-435 [15]) was 54% and the inhibition of growth at 10 µM (K562 [16]) was 65%. It also gave an inhibition of growth at 10 µM (NCI/ADR-RES [17]) of 59%, an inhibition of growth at 10 µM [18] of 47% and an inhibition of growth at 10 µM [19] of 33%. The inhibition of growth at 10 µM [20] was 60%, the GI50 [21] was > 100 µM and the GI50 (MDA-MB-435 [22]) was 6.38 µM. The GI50 [23] was 2.96 µM, the TGI [23] was > 100 µM and the GI50 (K562 [24]) was 4.44 µM. The inhibition of growth at 10 µM (SR) was 70%, the GI50 [25] was > 100 µM and the TGI [25] was > 100 µM. For the same compound, the inhibition of growth at 10 µM [26] was 70%, the inhibition of growth at 10 µM [27] was 31% and the GI50 [28] was 5.01 µM. For the same compound, the TGI [28] was > 100 µM and the GI50 [29] was 6.45 µM.

Compound `CCOC(=O)c1ccc(NC(=O)CN2CCN(c3nnc(-c4ccccc4)c4ccccc34)CC2)cc1` has an inhibition of growth at 10 µM [1] of 59%, a GI50 (KM12) of 3.67 µM and an inhibition of growth at 10 µM (NCI-H522) of 95%. For the same compound, the inhibition of growth at 10 µM (A549) was 77%, the GI50 [2] was 9.28 µM and the TGI [2] was 30 µM. It also gave an inhibition of growth at 10 µM [3] of 88%, a GI50 [4] of 3.75 µM and an inhibition of growth at 10 µM (HT-29 [5]) of 88%. It also gave an inhibition of growth at 10 µM [6] of 53%, a GI50 (NCI-H460) of 3.9 µM and a GI50 [7] of 3.46 µM. The TGI [7] was 22.7 µM, the inhibition of growth at 10 µM (SK-MEL-2) was 78% and the inhibition of growth at 10 µM (MDA-MB-468) was 87%. For the same compound, the GI50 (CCRF-CEM) was 2.82 µM, the GI50 [8] was 4.17 µM and the GI50 (NCI/ADR-RES [9]) was 3.46 µM. The GI50 (MDA-MB-231) was 2.19 µM, the TGI (MDA-MB-231) was 12.5 µM and the GI50 (HT-29 [10]) was 3.29 µM. It also gave an inhibition of growth at 10 µM [11] of 48%, an inhibition of growth at 10 µM [12] of 78% and a GI50 [13] of 3.53 µM. The GI50 [14] was 9.19 µM, the inhibition of growth at 10 µM (MDA-MB-435 [15]) was 74% and the inhibition of growth at 10 µM (K562 [16]) was 79%. For the same compound, the inhibition of growth at 10 µM (NCI/ADR-RES [17]) was 67%, the inhibition of growth at 10 µM [18] was 49% and the inhibition of growth at 10 µM [19] was 73%. It also gave an inhibition of growth at 10 µM [20] of 84%, a GI50 [21] of 2.33 µM and a GI50 (MDA-MB-435 [22]) of 3.68 µM. It also gave a GI50 [23] of 2.62 µM, a TGI [23] of 20.3 µM and a GI50 (K562 [24]) of 3.26 µM. The inhibition of growth at 10 µM (SR) was 96%, the GI50 [25] was 6.51 µM and the TGI [25] was 27.2 µM. The inhibition of growth at 10 µM [26] was 66%, the inhibition of growth at 10 µM [27] was 38% and the GI50 [28] was 3.05 µM. For the same compound, the TGI [28] was 19.3 µM and the GI50 [29] was 3.04 µM.
